Reference: the RNAGym collection of RNA variant scans (doi:10.1126/science.aae0568)
Fewer inactive variants are shown than the library holds.

B1: tRNA (parent)
chain: GUUCCGUUGGCGUAAUGGUAACGCGUCUCCCUCCUAAGGAGAAGACUGCGGGUUCGAGUCCCGUACGGAACG

Variants of: B1
Assay: yeast fitness relative to wild type (ratio to wild type); higher = fitter; tRNA-Arg(CCU), competitive growth, 37 C, YPD
Method in brief: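 Changes in genotype frequencies gave Darwinian fitness relative to wild type. Frequencies were read by 100-nucleotide paired-end sequencing of gene amplicons before and after pooled Saccharomyces cerevisiae strains, carrying tRNA-Arg(CCU) gene variants at the native locus, were competed in YPD at 37°C for 24 hours in six replicates. A genotype was kept only with ≥ 100 starting reads, and estimates < 0.5 were set to 0.5.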

Row | Variant | yeast fitness
1 | GCUCCCUUGGCGUAAUGGUAACGCGUCUCCCUCCUAAGGAGAAGACUGCGGGUUCGAGUCCCGUUCAGAACG | ≤ 0.5
2 | GCUCCGUUGGCGUAAUGGUAACGCGUGACCCUCCUAAGGAGAUGACUGCGGGUUCGAGUCCCGUACGGUACG | 0.541
3 | GCUCCGUUGGCGUAAUGGUAACGCGUCUCCCUCCUAAGGAGAAGAUUGCGGGUUCGAGUCCCGAACGGAACG | 0.688
4 | GCUCCGUUGGCGUAAUGGUAACGCGUCUCCCUCCUAAGGAGAAGACUCCGGGUUCGAGUCCCGUACGGAACG | 1.11
5 | GCUCCGUUGGAGUAAUGGUAACGCGUCUCCUUUCUAAGGAGCAGACUGCGGGUUCGAGUCUCGUACGGAACG | ≤ 0.5
6 | GCUCCGUUGGAGUAAUGGUAACGCGUCUCCCUCCUAAGGAGAAGACUGCGGGUUCGAGUCCCGUACGGUACG | ≤ 0.5
7 | GCUCCGUUGGCGUAAUGGUAAGGCGUCUCCUUCCUUAGGAGAAGACUGUGGGUUCGAGUCCCGUACGGAACG | 0.649
8 | GCUCCGUUGGCGUAAUGGUAACGCGUUGCCCUGCUGAGGAGAAGACUGCGGGUUCGAGUCCCGUACGGAACG | 0.544
9 | GCUCCGUUGGCGUAAUGGUAACGCGUCUGCCUCCUAAGCAGAAGACUGCGGGUUAGAGUCCCGUACGGAACG | ≤ 0.5
10 | GCUCCGUUGGCGUAAUGGUAACGCGUCUCCCUCCUAAGCAGAAGACUGCGGGUUCGAGUCCCGUACGGAACG | 0.774
11 | GCUCCGUUGGCCUAAUGGUAACGCGUCUCCCUCCUAAGGCGAAGACUGCGGGUUCGAGUCCCGUACAGAACG | ≤ 0.5
12 | GCUCCGUUGCCGUAAUGGUAACGCGUCUCCCUCCUAAGGAGAAGACUGCGGGUUCGAGUCCCGUACGGAACG | 0.724
13 | GCUCCGUUAGCGUAAUGGUAACGCGUCUCCAUCCUAAGGAGAAGACUGAGGGUUCGAGACGCGUACGGAACG | ≤ 0.5
14 | GCUCCGUUGGCGUAAUGGUAACGGGUCUUCCUCCUAAGGAGAAGACUGCGGGUUCGAGUCCCGUACGGCACG | ≤ 0.5
15 | GCUCCGUUGGCGUAAUGGUAACGCGUCUCCCUCCUAAGGAGAAGAUUGCGGGUUCGAGUCCCGUACGGAACG | 0.959
16 | GCUCUGUUGGGGUAAUGGUAACGCGUCUCCCUCUUGAGGAGAAGACUGCGGGUUGGUGUCCCGUACAGAACG | ≤ 0.5
17 | GCUCCGUUGGCGUAAUGGUAACGCGUCUCCCUCCUAAGGAGAAGACUGCGGGUUCGAGUCCCGUAAGGAACG | 0.611
18 | GCUCCGUUGGCGUAAUGGUAACGCGUCUUCCUCCUAAGGAGAAGAGUGCGACUUCGAGUCCCGUACGGAACG | 0.557
19 | GCUCCGUUGGCGUAAUGGUAACGCGUCUCCGUCCUAAGGAGAAGACUGCGGGUUCAAGACCCGUACGGAACG | ≤ 0.5
20 | GCUCCGUUGGCGUAAUAGUAACGCGUCUCCCUCCUAAGGAGAAGACUGCGGGUUCGAGUCCCGUACGGCACG | 0.576
21 | GCUCCGUUGGCGUAAUGGUAACCCGUCCCCCUCCUAAGGAGAUGACUGCGGGUUCGAGUACCGUACGGAACG | ≤ 0.5
22 | GCUCGGUUGGGGUAAUGGUAACGCGUCUUCCUCCUUAGGAGAAGACUGCCGGUGCGAGUCCCGUACGGAACG | 0.628
23 | GCUCCCUUGGCGUAAUGGUACCGCGUCUCCCUCCUAAGGAGAAGACUGCGGGUUCGAGUCCCGUAUGGAACG | ≤ 0.5
24 | GCUCCGUUGGCGUAAUGGUAACGCAUCUCCCUCCUAGGGAGAAGACUGCGGGUUCGAGUCCCGUACGGACCG | ≤ 0.5
25 | GCUCGGUUGGCGUAAUGGUAACGUGUCUCCCUCCUAACAAGAAGACUGCGGGUUCGAGUCCCGUACGGAACG | ≤ 0.5

Row | Variant | yeast fitness
26 | GCUCCGUUGGCGUAAUGGUAACGAGACUCCCUCCUAAGGAGAAGACCGCGGGUUCGAGUCUCGUACGGAACG | 0.628
27 | GCUUCGUUGCCGUAAUGGUAACGCGUCUCCCUCCUAAGGAGAAGACUGCGGGUUCGCGUCCCGUACGGAACG | ≤ 0.5
28 | GCUCAGUUGGCGUAAUGGUAACGCGUCUCCCUCCUAAGGGGAAGACUGCGGGUUCGAGUCCCGUACGGAACG | 0.563
29 | GCUCCGUUGGCAUAAUGCUAACGCGUCUCCCUUCUAAGGAGAAGACUGCGGGUUCGAGUCCCGUACGGCACG | 0.565
30 | GCUCCGUUGGCGUAAUGGUAACGCGUCUCCGUCCUAAGGAGAAGACUGCGGGUUCAAGUCCCGUACGGAACG | 0.687
31 | GCUCCGUUGGCGUAAUGGUAACGCGUCUCCCUCCUAAGGAGAAGACUGCCGGUUCGAGUCCCGUACGGAACG | 0.733
32 | GCUCCGUUGGCGUAAUGGUAACGCGUCUCCCUCCUAAGGAGAAGACUGCUGGUUCGAGUCCCGUACGGAACG | 0.825
33 | GCUCCGUUGGCGUAAUGGUAACGCGUCUCCCUCCUAAGGAGAAGAGUGCGGGUUCGAGUCCCGUCCGGAACG | 0.678
34 | GCUCAGUUGGAGUAAUGGUAACGCGUCUCCCUCCUAAGGGGAAGACUGCGGGUUCGAGUCCCGUACGGAACG | ≤ 0.5
35 | GCUCCGUUGGCGUAAUGGUAACCCGUCUCCGUUCUAAGGAGGAGACUGCGGCUUCGACUCCCGUACGGAACG | ≤ 0.5
36 | GCUCUGUUGGCGUAAUGGUAACGCGUCUCCCUCCUAAGGAGAAGACUGCGGGUUCGAGUCCCGUACGGAACG | 0.98
37 | GCUCGGUUGGCGUAAUGGUAACGCGUCUCCCUCCUAAGGAGAAGACUGCGGGUUCGAGUCCCGUACGGAACG | 0.738
38 | GCUCCGUUCGCGCAAUGGUCACGCGUCUCCCUCCUAAGGAGAAGACUGCGGGUUCGAGUCCCGUACGGAACG | ≤ 0.5
39 | GCUCGGUUGGCGUAAUGGUAACGCGUCUCCCUCCUAAGGAGAAGAUUGCGGGUUCGAGUCCCGUACGGAACG | 0.872
40 | GCUCCGUUGGCGUAAUGGUAACGCGUCUCUUUCCUAAGGAGAAGACUGCGGGUUCGAGUCCCGUACGGAACG | 0.698
41 | GCUCCGUUGGCGUAAUGGUAACGCGUCUCCCUUCUAAGGAGAAGACUGCGGGUUCGAGUCCCGUACGGAACG | 0.862
42 | GCUCGGUUGGCGUGAUGGUAACGCGUCUCCCUCCUAAGGAGAAGACUGCGGGUUCGAGUCCCGUACGGAACG | 0.559
43 | GCUCGGUUGGCGUAAUGGUAACGCGUCUCCCUGCUAAGGAGAAGACUGCGGGUUCGAGUACCGUACCGAACG | ≤ 0.5
44 | GCUCCGUUGGCGUAAUGGUAACGCGUCUCUAUCCUAAGGUGAAGACUGAGGGUUCGAGUCCCGUACGGAACG | ≤ 0.5
45 | GCUCCGUUGGCGUAAUGGUAAGGCGUCUCCCUCCUAAGGAGAAGACUGCGGGUUCGAGUCCCGUACGGAACG | 0.878
46 | GCUCCGUUGGCGUAAUGGUAAUGCGUCUCCCUCCUAAGGAGAAGACUGCGGGUUCGAGUCCCGUACGGAACG | 0.842
47 | GCUCCGUUGGCGUAAUGGUAACGCGUCUCCCUCCUAAGGAGAAGACUGAGGGUUCGAGUCCCGUACGGAACG | 0.685
48 | GCUCCGUUGGCGUAAUGGUAACGCGUCUCCCUCCUAAGGAGAAGACUGCGGGUUUGAGUCCCGUACGGAACG | 0.792
49 | GCUCCGUUGGCGUAAUGGUAACGCGUCUCCCUCCUAAGGAGAAGAUUGCGGGUUCGAGUCCCGUUCGGAACG | 1.06
50 | GCUCCGUUGGGGUAAUGGUAACGCGUCUCCCUCCUAAGGAGAAGACUGCGGGUUCGAGUCCCGUACGGAACG | 0.617

Row | Variant | yeast fitness
51 | GCUCCCUUGGCGUAAUGGUAACGCGUCUCCCUCCUAAGGAGGAGACUGCGGGUUCGAGUCCCGUUCAGAACG | ≤ 0.5
52 | GCUCCGUUGGCGUAAUGGUAACGCGUGACCCUCCUAAGGAGAUGACUGCGGGUUCGAGUCCCGUACGGAGCG | ≤ 0.5
53 | GCUCCGUUGGCCUAAUGGUAACGCGUCUCCCUCCUAAGGAGAAGACUGCGGGUUCGAGUCCCGUACGGAACG | 0.831
54 | GCUCCGUUGGCGUAAUGGUAACGCGUUUCCUGCCUAAGGAGAAGACUGCGGGUUAGAGUCCCAUACGGAACG | 0.645
55 | GCUCCGUUGGCGUAAUGGUAACGCGUGUCCCUCCUAAGGAGAAGACUGCGAGUUCGAGUCCCGUACGGAACG | ≤ 0.5
56 | GCUCCGUUGGAGUAAUGGUAAGGCGUCUCCCUCCUAAGGAGAAGACUGCGGGGUCGAGUCCCGUACGGAACG | ≤ 0.5
57 | GCUCCGUUGGCAUAGUGGUAACGCGUCUGCCUGCUAAGGACAAGACUGCGGGUUCGAGUCCCGUAUGGAACG | ≤ 0.5
58 | GCUCCGUUGGCGUAAUGGUAACGCGUCUCCCUCCUAAGGAGAAGACUGCGGGUUCGAGUCUCGUACGGAACG | 0.931
59 | GCUCCGUUGGCGUAAUGGUAACGCGUCUCCGUCCUAAGGAGAAGACUGCGGGUUUGAGUCCCAUACGGAACG | ≤ 0.5
60 | GCUCCGUUGGCGUAAUCGUAACCCCUCUCCCUCCAAAGGAGUAGACUGCGGGUUCGAGUCCCGUAUGGAACG | ≤ 0.5
61 | GCUCCGUUGGCGUAAUGGUAACGCGUCUCGCUCCUAAGGAGAAGACUGAGGGUUCGAGUCCCGUACGGAACG | ≤ 0.5
62 | GCUCCGUUGGCGUAAUGGUAACGCGUCUCCCUCCUAAGGAGAAGACUGCGGGUUCGAGUCCCGUAUGGUACG | 0.603
63 | GCUCCGUUGGCGUAAUGGUAACGCGUGUCCCUCCUAAGGAGAAGAUUGCGGGUUCGAGUCCCGUACGGAACG | 0.705
64 | GCUCCGUUGGCGUAAUGGUAACGCGUCUCCCUCCUAAGGAGAAGACUGCGUGUACGAGUCCCGUACGGAUCG | ≤ 0.5
65 | GCUCCGUUGGCGUAAUGGUAACGCGUCUCCAUCCUAAGGAGAAGACUGCCGGUUCGAGUCCCGUACGGAGCG | ≤ 0.5
66 | GCUCCGUUGGCGUAAUGGUAACGCGUCUCGCUCCUAAGGAGAAGACUGCGGGUUCGAGUCUCGUACGAAACG | ≤ 0.5
67 | GCUCCGUUGGCGUAAUGGUAACGCGUCUCUCUCCUAAGGAGAAGACUGCGGGUACGAGUCCCGUACGGAACG | ≤ 0.5
68 | GCUCCGUUGGCGUAAUGGUAACGCGUCUCCCUUCUAAGGAGAAGACUGCGGGUUCGAGUCCCGUACGGUACG | ≤ 0.5
69 | GCUCCGUUGGCGUAAUGGUAACGCGUCUCCCUCCUAAGGAGAAGACUGUGGGUUCCAGUCCCGUACGGAACG | ≤ 0.5
70 | GCUCCGUUGGCGUAAUGGUAACGCGUCUCCCUCCUAAGGAGAAGACUGCGUGUUCGACUCCCGUACGGAACG | 0.548
71 | GCUCCGUUGGCGUAAUGGUAACCCGUCUCCCUCCUAAGGAGAAGACUGCGCGUUCGAGUCCCGUACGGAACG | ≤ 0.5
72 | GCUCCGUUGGCGUAAUGGUAACGCGUCUCCGUCCUAAGGAGAAGACUGCGGGUUCGAAUCCCGUACUGAACG | ≤ 0.5
73 | GCUCCGUUGGCGUAAUGGUAACGCGUCUCCCUCCUAAGGAGAAGACUACGGAUUCGAGUCCCGUACGGAACG | 0.623
74 | GCUCCGUUGGAGUAAUGGUAAGGCGUCUCCCUCCUAAGGAGAAGACUGCGGGUUCGAGUCCCGUACGGAACG | 0.602
75 | GCUCCAUUGGCGUAAUGGUUACGCGUCUCUCUCCUUAGGAGAAGACUGAGGGUUCGAGUCCCGUACGGAACG | ≤ 0.5
